Source: article PMC7580710 (Pharmacology Research & Perspectives, 2020)
Peptide text beside a SMILES is read from it. * marks the point of attachment. Lauroyl = CCCCCCCCCCCC(=O)*

Columns and labels:
[1] = Plasma pharmacokinetics after intravenous; assay type: in vivo, Sprague Dawley rats; conditions: rat, 2.5 mg i.v., plasma sampled for 3 days
Method in brief: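 Adult male Sprague Dawley rats (350-400 g) under isoflurane (5% induction, 1%-3% maintenance) got one internal jugular injection. Blood was taken by terminal cardiac puncture from 0 to 72 h (N = 3 per time) and plasma separated cold. Levels were measured in duplicate by LC-MS/MS after protein precipitation with analog internal standard (curve 1.0-500 ng/mL). Data were fitted with a three-compartment naïve-pooled model, extended least-squares, variance-weighted.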

Urinary excretion = assay type: in vivo, Sprague Dawley rats; conditions: rat, i.v., urine from bladder
[2] = cited from earlier work
[3] = 3 hours, or 1, 2, 3, and 7 days after injection; cited from earlier work

Compound: CCCCCCCCCCCC(=O)NCCCC[C@H](NC(=O)[C@@H](NC(=O)[C@@H](NC(=O)[C@H](C)NC(=O)[C@H](C)NC(=O)[C@H](CCCCN)NC(=O)[C@H](CCCCN)NC(=O)[C@H](CS)NC(=O)[C@H](CCCCN)NC(=O)[C@@H]1CCCN1C(=O)[C@H](CC(C)C)NC(=O)[C@@H](NC(=O)[C@H](Cc1c[nH]c2ccccc12)NC(=O)[C@H](CC(C)C)NC(=O)[C@@H](N)CCCCN)C(C)C)C(C)C)C(C)C)C(N)=O [collagen‐targeted PA] (H-KLWVLPKCKKAAVVK(Lauroyl)-NH2)
- observed terminal half-life (not to be interpreted as elimination half-life) [1]: 42.6 h
- presence of the target peptide in urine by LC-MS/MS (Urinary excretion): did not show the presence of the target peptide
- CAC for this fiber [2]: below 1 µM
- critical aggregation concentration (CAC) ([2]; collagen-targeted PA with Alexa Fluor 546, nanofibers at neutral pH): < 300 nM
- liver function profiles, coagulation panel, or chemistry panel [3]: no change
